Tests used:
Format in all cases: functional, Mus musculus
[1] = tested on: P388/ADR; assay: Antitumor activity against P388/ADR cells in ip implanted CDF1 mice, qd 1-9 measured as optimal dose
Outline: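 P388/ADR leukemia implanted ip in CDF1 mice; drugs given ip once daily on days 1-9. Optimal dose recorded alongside median survival time and % increase in median life span of treated dying mice versus controls; survivors counted as >60-day survivors per group of 10.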

[2] = tested on: P388/ADR; assay: Antitumor activity measured as Median survival time in days against P388/ADR cells in ip implanted CDF1 mice, qd 1-9
Outline: (§1)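 P388/ADR leukemia, a P388/S subline made resistant to intercalators, implanted ip in CDF1 mice. Drug given ip daily on days 1-9 at optimal dose. Read-out is median survival time of tumor-bearing mice and %ILS of treated dying animals versus controls. Survivors beyond 60 days are counted; 10 mice per group.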

[3] = tested on: P388/ADR; assay: Antitumor activity measured as %ILS against P388/ADR cells in ip implanted CDF1 mice, qd 1-9; outline: as §1

Compound: CO[C@@]12[C@H](COC(N)=O)C3=C(C(=O)C(C)=C(N)C3=O)N1C[C@@H]1N[C@@H]12 [MITOMYCIN]
- Dose [1]: 1 mg/kg
- MST [2]: 45 days
- ILS [3]: 400%
